pIC50: −log10 of the molar value. The source made the active and inactive calls. The calls are words filed in the database; no cut-off is given here.
Assays:
MCF7 [1] = test: Induction of apoptosis in human MCF7 cells assessed as increase in p27 expression at 2 uM after 4 to 24 hrs by Western blotting analysis relative to control; type: functional, cell-based
How it was run: (§1)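 MCF-7 seeded at 5 × 10⁴/cm² and exposed at 24 h to 2 µM compound for 0, 4, 8, 16 and 24 h. Lysates separated on 12% SDS gels, transferred to nitrocellulose, blocked in 5% milk. Primary antibodies applied overnight at 4 °C, then secondary 1 h at room temperature. Detection by ECL chemiluminescence with β-actin as loading reference.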

MCF7 [2] = test: Induction of apoptosis in human MCF7 cells assessed as increase in PARP cleavage at 2 uM after 4 to 24 hrs by Western blotting analysis relative to control; type: functional, cell-based; how it was run: as §1
MCF7 [3] = test: Induction of apoptosis in human MCF7 cells assessed as apoptotic cells at 3 uM after 48 hrs by annexin V staining-based flow cytometry (reference value: 3.44 %); type: functional
MCF7 [4] = test: Induction of apoptosis in human MCF7 cells assessed as apoptotic cells at 2 uM after 48 hrs by annexin V staining-based flow cytometry (reference value: 3.44 %); type: functional
MCF7 [5] = test: Cytotoxicity against human MCF7 cells assessed as reduction in cell viability at 3 uM after 3 days by SRB assay relative to control; type: functional
How it was run: (§2)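 MCF-7 seeded at high density (5 × 10⁴/cm²) and treated at 24 h with compound for 3 days, with or without 20 mM NAC. Viable cells quantified by sulforhodamine B staining, OD 492 nm. Viability reduction expressed versus untreated controls.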

MCF7 [6] = test: Cytotoxicity against human MCF7 cells assessed as reduction in cell viability after 3 days by SRB assay; type: functional, cell-based; how it was run: as §2
[7] = Therapeutic index, ratio of IC50 for human MCF10A cells to IC50 for human MCF7 cells; type: cell-based, MCF-10A; details: MCF10A cells versus MCF7 cells, read-out: Ratio IC50
MCF7 [8] = test: Induction of apoptosis in human MCF7 cells assessed as reduction in total pRb protein expression at 2 uM after 16 hrs by Western blotting analysis relative to control; type: functional; set-up: scale not given: the % may be the effect or the level left
How it was run: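 MCF-7 seeded at 5 × 10⁴ cells/cm², exposed after 24 h to 2 µM for 0, 4, 8, 16 and 24 h. Lysed in SDS sample buffer, run on 12% acrylamide gels, transferred to nitrocellulose and blocked with 5% milk. Primary antibodies overnight at 4 °C (total or phospho-pRb, β-actin), secondary 1 h at room temperature, ECL chemiluminescence detection.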

RKO = test: Cytotoxicity against human RKO cells after 3 days by SRB assay; type: functional, cell-based; details: 72 h
How it was run: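 Cells seeded at 5 × 10³ cells/cm² in quadruplicate and, after 24 h, treated with increasing concentrations for 3 days. Compounds diluted from DMSO stock, final DMSO <0.1% v/v. Cells were fixed with cold 10% TCA, stained with 0.4% sulforhodamine B in 1% acetic acid, and dye solubilised in 10 mM Tris-base pH 10.5. OD read at 492 nm. IC50 obtained by linear interpolation on a semi-log dose-response curve.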

MCF7 [9] = test: Cell cycle arrest in human MCF7 cells assessed as accumulation at […] phase at 1 uM after 48 hrs by propidium iodide/RNAse staining-based FACS analysis (reference value: 8.02 %); type: functional

C=C1CC[C@@H]2[C@](C)(CCC[C@]2(C)C(=O)OC)[C@H]1Cc1c(C)ccc2c1C(=O)C=CC2=O
Activity (MCF7 [1]): Active | Activity (MCF7 [2]): Active | Activity (MCF7 [3]): 57.8% | Activity (MCF7 [4]): 29.13% | viability (MCF7 [5]): 23.26% | Activity (MCF7 [6]): Dose-dependent effect | selectivity ratio [7]: 9 | Activity (MCF7 [8]): 90% | pIC50 (RKO): 6.23 | Activity (MCF7 [9]): 15.56%

Source: ChEMBL document CHEMBL3259621, “Novel merosesquiterpene exerts a potent antitumor activity against breast cancer cells in vitro and in vivo” (Eur J Med Chem, 2014)
